# Experimental data collected from several papers.
# Lines come from different studies, so protocols differ.
# Cell line: A549
# Observed: cell growth or viability
SMILES,method,time,IC50
CC1=C(O)C(=O)C=C2C1=CC=C1[C@@]2(C)CC[C@@]2(C)[C@@H]3C[C@](C)(C(=O)OCCCn4cc(C=O)c5ccccc54)CC[C@]3(C)CC[C@]12C,MTT,48 h,7830 nM
COc1cccc2c1C(=O)c1c(O)c3c(c(O)c1C2=O)C[C@@](O)(C(=O)CO)C[C@@H]3O[C@H]1C[C@H](N)[C@H](O[C@@H]2CCCCO2)[C@H](C)O1,MTT,12 h,5800 nM
Cc1ccc(CN2C(=O)/C(=N\NC(=O)c3cc4ccccc4[nH]3)c3ccccc32)cc1,,,640 nM
C=CCc1cc(OC)c2c(c1)OCO2,SRB,,359000 nM
CC[C@@]1(OC(=O)[C@@H](N)CCSC)C(=O)OCc2c1cc1n(c2=O)Cc2cc3cc4c(cc3nc2-1)OCO4,MTT,,85 nM
Nc1cc(Br)c(Br)cc1N,,72 h,75000 nM
CC[C@@]1(OC(=O)C(C)c2ccc(CC(C)C)cc2)C(=O)OCc2c1cc1n(c2=O)Cc2cc3cc4c(cc3nc2-1)OCO4 (stereo partly shown),MTT,,> 5000 nM
COc1ccc2c(c1)[nH]c1c(C)nccc12,MTT,72 h,19400 nM
CC[C@@]1(OC(=O)[C@@H](N)CCCCN)C(=O)OCc2c1cc1n(c2=O)Cc2cc3cc4c(cc3nc2-1)OCO4,MTT,,88 nM
N.N.[Cl][Pt][Cl],MTT,24 h,5350 nM
CC[C@@]1(OC(=O)C(C)c2cccc(C(=O)c3ccccc3)c2)C(=O)OCc2c1cc1n(c2=O)Cc2cc3cc4c(cc3nc2-1)OCO4 (stereo partly shown),MTT,,289 nM
O=C(N/N=C1\C(=O)N(Cc2ccccc2)c2ccc(Cl)cc21)c1cc2ccccc2[nH]1,,72 h,1330 nM
CC[C@@]1(OC(=O)CN)C(=O)OCc2c1cc1n(c2=O)Cc2cc3cc4c(cc3nc2-1)OCO4,MTT,,29 nM
COc1ccc2c(c1)/C(=N/NC(=O)c1cc3ccccc3[nH]1)C(=O)N2Cc1ccccc1,,,640 nM
COc1c2c(cc3c1OCO3)[C@]13C=C[C@H](OC)C[C@@H]1[N@](C2)C[C@H]3OC(=O)c1ccc2ccccc2c1,WST-1,,> 10000 nM
Nc1cc(Cl)c(Cl)cc1N,,72 h,120000 nM
CC[C@@]1(OC(=O)[C@@H](N)Cc2ccccc2)C(=O)OCc2c1cc1n(c2=O)Cc2cc3cc4c(cc3nc2-1)OCO4,MTT,,36 nM
O=C(N/N=C1\C(=O)N(Cc2ccccc2)c2ccccc21)c1cc2ccccc2[nH]1,,,1060 nM
CCCCCCCC(=O)SCC/C=C/[C@@H]1CC(=O)NCc2nc(cs2)C2=N[C@@](C)(CS2)C(=O)N[C@@H](C(C)C)C(=O)O1,resazurin,48 h,3.8 nM
